Data as given in ChEMBL document CHEMBL5329156, “Discovery and development of novel substituted monohydrazides as potent antifungal agents” (RSC Med Chem, 2023).
≈ marks a conversion by molar mass, not a printed value. Calls of active or inactive are those of the source. The calls are words filed in the database; no cut-off is given here.

Assays:
Candida duobushaemulonii [1] = assay: Antifungal activity against Candida duobushaemulonii AR Bank # 394 assessed as fungal growth inhibition by double dilution method; assay type: functional; conditions: Candidozyma duobushaemuli
Method in brief: (§1)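 Broth microdilution after CLSI M27-A3/M38-A2 with minor changes. Single colony grown overnight in YPD at 35 °C, 200 rpm. Compound final range 0.06-31.3 µg/mL; incubated 48 h at 35 °C.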

[Candida] auris [2] = Antifungal activity against Candida auris AR Bank # 385 assessed as fungal growth inhibition by double dilution method; assay type: functional; conditions: Candidozyma auris; method in brief: as §1
[Candida] haemuloni [3] = Antifungal activity against Candida haemulonii AR Bank # 395 assessed as fungal growth inhibition by double dilution method; assay type: functional; conditions: Candidozyma haemuli; method in brief: as §1
Candida duobushaemulonii [4] = assay: Antifungal activity against Candida duobushaemulonii AR Bank # 392 assessed as fungal growth inhibition by double dilution method; assay type: functional; conditions: Candidozyma duobushaemuli; method in brief: as §1
Candida albicans [5] = assay: Antifungal activity against itraconazole/fluconazole resistant Candida albicans ATCC 90819 assessed as fungal growth inhibition by double dilution method; assay type: functional
Method in brief: (§2)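 Broth microdilution after CLSI M27-A3/M38-A2 with minor modifications. A single colony was grown overnight in YPD at 35 °C with shaking at 200 rpm. Cells were mixed 1:1 with compound (final 0.06-31.3 µg/mL, from DMSO stocks) and incubated 48 h at 35 °C.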

Candida albicans [6] = assay: Antifungal activity against Candida albicans ATCC 64124 assessed as fungal growth inhibition by double dilution method; assay type: functional; method in brief: as §2
Nakaseomyces glabratus [7] = assay: Antifungal activity against Candida glabrata ATCC 22019 assessed as fungal growth inhibition by double dilution method; assay type: functional; method in brief: as §1
[Candida] haemuloni [8] = Antifungal activity against Candida haemulonii AR Bank # 393 assessed as fungal growth inhibition by double dilution method; assay type: functional; conditions: Candidozyma haemuli; method in brief: as §1
Pichia kudriavzevii [9] = assay: Antifungal activity against Pichia kudriavzevii ATCC 6258 assessed as fungal growth inhibition by double dilution method; assay type: functional; method in brief: as §1
Cryptococcus neoformans = assay: Antifungal activity against Cryptococcus neoformans ATCC MYA-895 assessed as fungal growth inhibition by double dilution method; assay type: functional; method in brief: as §1
Aspergillus fumigatus [10] = assay: Antifungal activity against Aspergillus fumigatus NRRL 163 assessed as fungal growth inhibition by double dilution method; assay type: functional
Kodamaea ohmeri = assay: Antifungal activity against Kodamaea ohmeri AR Bank # 396 assessed as fungal growth inhibition by double dilution method; assay type: functional; method in brief: as §1
Nakaseomyces glabratus [11] = assay: Antifungal activity against Candida glabrata ATCC 2001 assessed as fungal growth inhibition by double dilution method; assay type: functional; method in brief: as §1
Clavispora lusitaniae = assay: Antifungal activity against Clavispora lusitaniae AR Bank # 398 assessed as fungal growth inhibition by double dilution method; assay type: functional; method in brief: as §1
[Candida] auris [12] = Antifungal activity against Candida auris AR Bank # 387 assessed as fungal growth inhibition by double dilution method; assay type: functional; conditions: Candidozyma auris; method in brief: as §1
[Candida] auris [13] = Antifungal activity against Candida auris AR Bank # 389 assessed as fungal growth inhibition by double dilution method; assay type: functional; conditions: Candidozyma auris; method in brief: as §1
Aspergillus terreus = assay: Antifungal activity against Aspergillus terreus ATCC MYA-3633 assessed as fungal growth inhibition by double dilution method; assay type: functional
Candida albicans [14] = assay: Antifungal activity against itraconazole/fluconazole resistant Candida albicans ATCC MYA-1003 assessed as fungal growth inhibition by double dilution method; assay type: functional; method in brief: as §2
Candida duobushaemulonii [15] = assay: Antifungal activity against Candida duobushaemulonii AR Bank # 391 assessed as fungal growth inhibition by double dilution method; assay type: functional; conditions: Candidozyma duobushaemuli; method in brief: as §1
[Candida] auris [16] = Antifungal activity against Candida auris AR Bank # 388 assessed as fungal growth inhibition by double dilution method; assay type: functional; conditions: Candidozyma auris; method in brief: as §1
Candida albicans [17] = assay: Antibiofilm activity against Candida albicans ATCC 10231 assessed as reduction in biofilm production at 1.96 to 3.9 microg/ml by biofilm formation assay; assay type: functional, organism-based; conditions: dose 1.96-3.9 µg/ml
[Candida] auris [18] = Antifungal activity against Candida auris AR Bank # 381 assessed as fungal growth inhibition by double dilution method; assay type: functional; conditions: Candidozyma auris; method in brief: as §1
[Candida] auris [19] = Antifungal activity against Candida auris AR Bank # 0384 assessed as fungal growth inhibition by double dilution method; assay type: functional; conditions: Candidozyma auris; method in brief: as §1
[Candida] auris [20] = Antifungal activity against Candida auris AR Bank # 382 assessed as fungal growth inhibition by double dilution method; assay type: functional; conditions: Candidozyma auris; method in brief: as §1
Saccharomyces cerevisiae [21] = assay: Antifungal activity against Saccharomyces cerevisiae AR Bank # 400 assessed as fungal growth inhibition by double dilution method; assay type: functional; method in brief: as §1
Aspergillus nidulans = assay: Antifungal activity against Aspergillus nidulans ATCC 38163 assessed as fungal growth inhibition by double dilution method; assay type: functional
Saccharomyces cerevisiae [22] = assay: Antifungal activity against Saccharomyces cerevisiae AR Bank # 399 assessed as fungal growth inhibition by double dilution method; assay type: functional; method in brief: as §1
[Candida] auris [23] = Antifungal activity against Candida auris AR Bank # 386 assessed as fungal growth inhibition by double dilution method; assay type: functional; conditions: Candidozyma auris; method in brief: as §1
[Candida] auris [24] = Antifungal activity against Candida auris AR Bank # 390 assessed as fungal growth inhibition by double dilution method; assay type: functional; conditions: Candidozyma auris; method in brief: as §1
Candida albicans [25] = assay: Antifungal activity against itraconazole/fluconazole susceptible Candida albicans ATCC MYA-2876 assessed as fungal growth inhibition by double dilution method; assay type: functional; method in brief: as §2
Aspergillus fumigatus [26] = assay: Antifungal activity against Aspergillus fumigatus NRRL 6113 assessed as fungal growth inhibition by double dilution method; assay type: functional
Pichia kudriavzevii [27] = assay: Antifungal activity against Pichia kudriavzevii AR Bank # 397 assessed as fungal growth inhibition by double dilution method; assay type: functional; method in brief: as §1
[Candida] auris [28] = Antifungal activity against Candida auris AR Bank # 384 assessed as fungal growth inhibition by double dilution method; assay type: functional; conditions: Candidozyma auris; method in brief: as §1
Candida albicans [29] = assay: Antifungal activity against Candida albicans ATCC 10231 assessed as fungal growth inhibition by double dilution method; assay type: functional; method in brief: as §1
Aspergillus flavus = assay: Antifungal activity against Aspergillus flavus ATCC MYA-3631 assessed as fungal growth inhibition by double dilution method; assay type: functional
[Candida] auris [30] = Antifungal activity against Candida auris AR Bank # 383 assessed as fungal growth inhibition by double dilution method; assay type: functional; conditions: Candidozyma auris; method in brief: as §1
Candida albicans [31] = assay: Antifungal activity against itraconazole/fluconazole resistant Candida albicans ATCC MYA-1237 assessed as fungal growth inhibition by double dilution method; assay type: functional; method in brief: as §2
[Candida] auris [32] = Antifungal activity against Candida auris AR Bank # 0390 assessed as fungal growth inhibition by double dilution method; assay type: functional; conditions: Candidozyma auris; method in brief: as §1
Aspergillus fumigatus [33] = assay: Antifungal activity against Aspergillus fumigatus NRRL 5109 assessed as fungal growth inhibition by double dilution method; assay type: functional
Candida albicans [34] = assay: Antifungal activity against itraconazole/fluconazole susceptible Candida albicans ATCC MYA-2310 assessed as fungal growth inhibition by double dilution method; assay type: functional; method in brief: as §2

Compound: O=C(NNc1cc(Cl)cc(Cl)c1)c1ccccn1
- MIC (Candida duobushaemulonii [1]): 0.49 µg/mL (≈ 1.74 µM)
- MIC ([Candida] auris [2]): 1.95 µg/mL (≈ 6.91 µM)
- MIC ([Candida] haemuloni [3]): 0.24 µg/mL (≈ 0.851 µM)
- MIC (Candida duobushaemulonii [4]): 0.98 µg/mL (≈ 3.47 µM)
- MIC (Candida albicans [5]): 0.98 µg/mL (≈ 3.47 µM)
- MIC (Candida albicans [6]): 1.95 µg/mL (≈ 6.91 µM)
- MIC (Nakaseomyces glabratus [7]): 1.95 µg/mL (≈ 6.91 µM)
- MIC ([Candida] haemuloni [8]): 0.24 µg/mL (≈ 0.851 µM)
- MIC (Pichia kudriavzevii [9]): 0.98 µg/mL (≈ 3.47 µM)
- MIC (Cryptococcus neoformans): 0.49 µg/mL (≈ 1.74 µM)
- MIC (Aspergillus fumigatus [10]): > 31.3 µg/mL
- MIC (Kodamaea ohmeri): 0.49 µg/mL (≈ 1.74 µM)
- MIC (Nakaseomyces glabratus [11]): 7.8 µg/mL (≈ 27.6 µM)
- MIC (Clavispora lusitaniae): 3.9 µg/mL (≈ 13.8 µM)
- MIC ([Candida] auris [12]): 0.98 µg/mL (≈ 3.47 µM)
- MIC ([Candida] auris [13]): 1.95 µg/mL (≈ 6.91 µM)
- MIC (Aspergillus terreus): 1.95 µg/mL (≈ 6.91 µM)
- MIC (Candida albicans [14]): 1.95 µg/mL (≈ 6.91 µM)
- MIC (Candida duobushaemulonii [15]): 0.98 µg/mL (≈ 3.47 µM)
- MIC ([Candida] auris [16]): 3.9 µg/mL (≈ 13.8 µM)
- Activity (Candida albicans [17]): inactive
- MIC ([Candida] auris [18]): 3.9 µg/mL (≈ 13.8 µM)
- MIC ([Candida] auris [19]): 7.8 µg/mL (≈ 27.6 µM)
- MIC ([Candida] auris [20]): 0.98 µg/mL (≈ 3.47 µM)
- MIC (Saccharomyces cerevisiae [21]): 3.9 µg/mL (≈ 13.8 µM)
- MIC (Aspergillus nidulans): 0.49 µg/mL (≈ 1.74 µM)
- MIC (Saccharomyces cerevisiae [22]): 3.9 µg/mL (≈ 13.8 µM)
- MIC ([Candida] auris [23]): 0.98 µg/mL (≈ 3.47 µM)
- MIC ([Candida] auris [24]): 3.9 µg/mL (≈ 13.8 µM)
- MIC (Candida albicans [25]): 1.95 µg/mL (≈ 6.91 µM)
- MIC (Aspergillus fumigatus [26]): > 31.3 µg/mL
- MIC (Pichia kudriavzevii [27]): 0.49 µg/mL (≈ 1.74 µM)
- MIC ([Candida] auris [28]): 7.8 µg/mL (≈ 27.6 µM)
- MIC (Candida albicans [29]): 0.24 µg/mL (≈ 0.851 µM)
- MIC (Aspergillus flavus): > 31.3 µg/mL
- MIC ([Candida] auris [30]): 1.95 µg/mL (≈ 6.91 µM)
- MIC (Candida albicans [31]): 3.9 µg/mL (≈ 13.8 µM)
- MIC ([Candida] auris [32]): 1.95 µg/mL (≈ 6.91 µM)
- MIC (Aspergillus fumigatus [33]): > 31.3 µg/mL
- MIC (Candida albicans [34]): 1.95 µg/mL (≈ 6.91 µM)
